# Tests used:
# Rattus norvegicus [1] = test: Percent change in iron levels was determined in urine using iron overload rat model where the route of administration is Intraperitoneal; assay type: functional
# Rattus norvegicus [2] = test: Percent change in iron levels was determined in feces using iron overload rat model where the route of administration is Intraperitoneal; assay type: functional
# Mus musculus [3] = test: BDF1 male mice were administered with 150 mg/kg po and percent change in iron levels was determined in Liver; assay type: functional
# Method in brief: (§1)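 Male BDF1 mice made iron-overloaded by transfusion of washed, heat-treated (50 °C, 30 min) canine red cells. Dosing began 2 days after the last transfusion, once daily for 7 days, in distilled water or 2% Polysorbate 80 suspension. Daily group urine was collected. Pooled feces were digested in 1 N HCl (90 °C, 30 min). Liver and spleen were homogenized in saline. Iron was measured by atomic absorption and expressed as % change vs transfused controls.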
# Mus musculus [4] = test: BDF1 male mice were administered with 150 mg/kg po and percent change in iron levels was determined in Urine; assay type: functional; method in brief: as §1
# Mus musculus [5] = test: BDF1 male mice were administered with 100 mg/kg ip and percent change in iron levels was determined in Feces; assay type: functional; conditions: route intraperitoneal; method in brief: as §1
# Rattus norvegicus [6] = test: Percent change in iron levels was determined in feces using iron overload rat model where the route of administration is Peroral; assay type: functional
# Mus musculus [7] = test: BDF1 male mice were administered with the compound and number of survivors was determined at a dose 100 mg/kg peroral out of 10 tested; assay type: functional; conditions: route oral
# Method in brief: (§2)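 Male BDF1 mice were iron-loaded by transfusion of canine red cells. The cells were heparinised, washed twice in isotonic saline and heated at 50 °C for 30 min. Dosing started two days after the last transfusion, once daily for 7 consecutive days. Compounds were given in distilled water or as a fine aqueous suspension with Polysorbate 80 (2% final). Toxic signs were recorded daily and survivors counted per group.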
# Mus musculus [8] = test: BDF1 male mice were administered with 100 mg/kg po and percent change in iron levels was determined in Liver; assay type: functional; method in brief: as §1
# Mus musculus [9] = test: BDF1 male mice were administered with the compound and number of survivors was determined at a dose 150 mg/kg peroral out of 10 tested; assay type: functional; conditions: route oral; method in brief: as §2
# Mus musculus [10] = test: BDF1 male mice were administered with 150 mg/kg po and percent change in iron levels was determined in Feces; assay type: functional; method in brief: as §1
# Mus musculus [11] = test: BDF1 male mice were administered with 100 mg/kg ip and percent change in iron levels was determined in Liver; assay type: functional; conditions: route intraperitoneal; method in brief: as §1
# Mus musculus [12] = test: BDF1 male mice were administered with 100 mg/kg ip and percent change in iron levels was determined in Urine; assay type: functional; conditions: route intraperitoneal; method in brief: as §1
# Mus musculus [13] = test: BDF1 male mice were administered with 100 mg/kg po and percent change in iron levels was determined in Feces; assay type: functional; method in brief: as §1
# Mus musculus [14] = test: BDF1 male mice were administered with the compound and number of survivors was determined at a dose 100 mg/kg intraperitoneal out of 10 tested; assay type: functional; method in brief: as §2
# Mus musculus [15] = test: BDF1 male mice were administered with 100 mg/kg ip and percent change in iron levels was determined in Spleen; assay type: functional; conditions: route intraperitoneal; method in brief: as §1
# Mus musculus [16] = test: BDF1 male mice were administered with 150 mg/kg po and percent change in iron levels was determined in Spleen; assay type: functional; method in brief: as §1
# Mus musculus [17] = test: BDF1 male mice were administered with 100 mg/kg po and percent change in iron levels was determined in Urine; assay type: functional; method in brief: as §1
# Mus musculus [18] = test: BDF1 male mice were administered with 100 mg/kg po and percent change in iron levels was determined in Spleen; assay type: functional; method in brief: as §1
# Rattus norvegicus [19] = test: Percent change in iron levels was determined in urine using iron overload rat model where the route of administration is Peroral; assay type: functional
# [20] = Half life was determined titrimetrically at pH 10.5 in the absence of metal ironHalf life was determined Spectrophotometrically; assay type: ADME
# Mus musculus [21] = test: BDF1 male mice were administered with the compound orally and number of survivors was determined out of 10 tested at a dose 100 mg/kg peroral; assay type: functional; conditions: route oral; method in brief: as §2
# [22] = Half life was determined titrimetrically at pH 7.5 in the presence of Cu(II) Half life was determined
# Mus musculus [23] = test: BDF1 male mice were administered with 50 mg/kg orally and percent change in iron levels was determined in Liver; assay type: functional; conditions: route oral
# Method in brief: (§3)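 Hypertransfused male BDF1 mice (canine red cells, washed and heated at 50 °C for 30 min) were dosed orally for 7 days with compound in distilled water or a fine suspension with Polysorbate 80 (2% final). Daily group urine and pooled feces (1 N HCl digest, 90 °C, 30 min, triplicate) were collected, and liver and spleen were homogenized. Iron was measured by atomic absorption and reported as % change vs transfused control.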
# Mus musculus [24] = test: BDF1 male mice were administered with 200 mg/kg orally and percent change in iron levels was determined in Feces; assay type: functional; conditions: route oral; method in brief: as §1
# Mus musculus [25] = test: BDF1 male mice were administered with 50 mg/kg orally and percent change in iron levels was determined in Urine; assay type: functional; conditions: route oral; method in brief: as §3
# Mus musculus [26] = test: BDF1 male mice were administered with 25 mg/kg orally and percent change in iron levels was determined in Spleen; assay type: functional; conditions: route oral; method in brief: as §3
# Mus musculus [27] = test: BDF1 male mice were administered with 200 mg/kg orally and percent change in iron levels was determined in Urine; assay type: functional; conditions: route oral; method in brief: as §1
# [28] = First order rate constant was determined titrimetrically at pH 7.5 in the presence of Co(II)
# [29] = First order rate constant was determined titrimetrically at pH 7.5 in the presence of Cu(II)
# Mus musculus [30] = test: BDF1 male mice were administered with 100 mg/kg orally and percent change in iron levels was determined in Urine; assay type: functional; conditions: route oral; method in brief: as §1
# Mus musculus [31] = test: BDF1 male mice were administered with 200 mg/kg orally and percent change in iron levels was determined in Liver; assay type: functional; conditions: route oral; method in brief: as §1
# Mus musculus [32] = test: BDF1 male mice were administered with 25 mg/kg orally and percent change in iron levels was determined in Liver; assay type: functional; conditions: route oral; method in brief: as §3
# Mus musculus [33] = test: BDF1 male mice were administered with 50 mg/kg orally and percent change in iron levels was determined in Feces; assay type: functional; conditions: route oral; method in brief: as §3
# [34] = First order rate constant was determined titrimetrically at pH 10.5 in the absence of metal iron; assay type: ADME
# Mus musculus [35] = test: BDF1 male mice were administered with the compound orally and number of survivors at a dose 25 mg/kg peroral was determined out of 10 tested; assay type: functional; conditions: route oral; method in brief: as §2
# [36] = Half life was determined titrimetrically at pH 7.5 in the presence of Co(II)Half life was determined (measured in water)
# Mus musculus [37] = test: BDF1 male mice were administered with the compound orally and number of survivors was determined out of 10 tested at a dose 200 mg/kg peroral; assay type: functional; conditions: route oral; method in brief: as §2
# Mus musculus [38] = test: BDF1 male mice were administered with 50 mg/kg orally and percent change in iron levels was determined in Spleen; assay type: functional; conditions: route oral; method in brief: as §3
# [39] = Half life was determined titrimetrically at pH 7.5 in the presence of Zn(II)Half life was determined (measured in water)
# Mus musculus [40] = test: BDF1 male mice were administered with 200 mg/kg orally and percent change in iron levels was determined in Spleen; assay type: functional; conditions: route oral; method in brief: as §1
# [41] = First order rate constant was determined titrimetrically at pH 7.5 in the presence of Zn(II)
# Mus musculus [42] = test: BDF1 male mice were administered with 100 mg/kg orally and percent change in iron levels was determined in Liver; assay type: functional; conditions: route oral; method in brief: as §1
# [43] = Compound was evaluated for lethal dose after intraperitoneal administration using iron overload rat model; assay type: toxicity, organism-based; conditions: in vivo, ip
# Mus musculus [44] = test: BDF1 male mice were administered with 100 mg/kg orally and percent change in iron levels was determined in Feces; assay type: functional; conditions: route oral; method in brief: as §1
# Mus musculus [45] = test: BDF1 male mice were administered with 100 mg/kg orally and percent change in iron levels was determined in Spleen; assay type: functional; conditions: route oral; method in brief: as §1
# [46] = Half life was determined titrimetrically at pH 7.5 in the presence of Fe(III)Half life was determined
# Mus musculus [47] = test: BDF1 male mice were administered with 25 mg/kg orally and percent change in iron levels was determined in Feces; assay type: functional; conditions: route oral; method in brief: as §3
# Mus musculus [48] = test: BDF1 male mice were administered with 25 mg/kg orally and percent change in iron levels was determined in Urine; assay type: functional; conditions: route oral; method in brief: as §3
# Mus musculus [49] = test: BDF1 male mice were administered with the compound orally and number of survivors was determined out of 10 tested at a dose 50 mg/kg peroral; assay type: functional; conditions: route oral; method in brief: as §2
# [50] = Half life was determined titrimetrically at pH 10.5 in the presence of Fe(III)Half life was determined (measured in water); assay type: ADME; conditions: pH 7.5, in the assay text read “pH 7.5” for “pH 10.5”
# Method in brief: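 Metal and chelator were each 5 × 10⁻⁴ M. Constant pH was held with 0.05 M NaOH. Hydrolysis rate came from base consumption, with first-order kinetics.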
compound,measurement,setting,value
CCCCCOC(=O)CN(CCN(CC(=O)OCCCCC)Cc1ccccc1O)Cc1ccccc1O,Iron change,Rattus norvegicus [1],215%
same,Iron change,Rattus norvegicus [2],114%
same,Iron change,Mus musculus [3],-60%
same,Iron change,Mus musculus [4],132%
same,Iron change,Mus musculus [5],24%
same,Iron change,Rattus norvegicus [6],268%
same,No. of survivors,Mus musculus [7],10
same,Iron change,Mus musculus [8],-12%
same,No. of survivors,Mus musculus [9],8
same,Iron change,Mus musculus [10],-69%
same,Iron change,Mus musculus [11],-33%
same,Iron change,Mus musculus [12],117%
same,Iron change,Mus musculus [13],-3%
same,No. of survivors,Mus musculus [14],10
same,Iron change,Mus musculus [15],-2%
same,Iron change,Mus musculus [16],-11%
same,Iron change,Mus musculus [17],43%
same,Iron change,Mus musculus [18],12%
same,Iron change,Rattus norvegicus [19],390%
COC(=O)CN(CCN(CC(=O)OC)Cc1ccccc1O)Cc1ccccc1O,Iron change,Rattus norvegicus [1],694%
same,half-life,[20],3.57 h
same,Iron change,Rattus norvegicus [2],390%
same,No. of survivors,Mus musculus [21],10
same,half-life,[22],2.25 h
same,Iron change,Mus musculus [23],-27%
same,Iron change,Mus musculus [24],-71%
same,Iron change,Rattus norvegicus [6],369%
same,Iron change,Mus musculus [25],49%
same,Iron change,Mus musculus [26],-7%
same,Iron change,Mus musculus [27],127%
same,10E2 k1,[28],0.436 min⁻¹
same,10E2 k1,[29],0.513 min⁻¹
same,Iron change,Mus musculus [30],34%
same,Iron change,Mus musculus [31],-53%
same,Iron change,Mus musculus [32],-20%
same,Iron change,Mus musculus [33],8%
same,10E2 k1,[34],0.325 min⁻¹
same,No. of survivors,Mus musculus [35],10
same,half-life,[36],2.72 h
same,No. of survivors,Mus musculus [37],10
same,Iron change,Mus musculus [38],-12%
same,half-life,[39],0.318 h
same,Iron change,Mus musculus [40],-29%
same,10E2 k1,[41],3.66 min⁻¹
same,Iron change,Mus musculus [42],-42%
same,LD50,[43],≥ 800 mg/kg
same,Iron change,Mus musculus [44],-2%
same,Iron change,Mus musculus [45],-12%
same,half-life,[46],0.328 h
same,Iron change,Mus musculus [47],-10%
same,Iron change,Mus musculus [48],30%
same,No. of survivors,Mus musculus [49],10
same,Iron change,Rattus norvegicus [19],588%
same,half-life,[50],5.4 min

# Reference: ChEMBL document CHEMBL1123309, “Esters and lactones of phenolic amino carboxylic acids: prodrugs for iron chelation” (J Med Chem, 1986)
